An excerpt weighted towards active compounds, which were near 2.7% of everything screened.
ASAP1 inh = inhibitors of human ASAP1 ArfGAP activity, primary screen, biochemical, fluorescence polarization; AID 624377, 2012; ASAP1-stimulated ARF1 GTP hydrolysis, GDP FP detection; actives 0.19% (n = 360,000); inhibition, % at 16.5 µM; in the data active = inhibition above about 25%;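 also: 0% = vehicle with enzyme and substrate and 100% = no enzyme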
sPLA2-III inh = human group III sPLA2 inhibitors, primary screen, biochemical, QFRET, BODIPY PC-A2 liposome substrate. Group 3 secretory phospholipase A2 (Homo sapiens), Q9NZ20. QFRET BODIPY PC-A2 liposome hydrolysis, fluorescence. inhibition, % at 12.2 µM. actives 0.56% (n = 370,000). AID 743126, 2013;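 active = inhibition above mean plus 3 SD of compounds lying within the high and low control bounds, cut at about 19% in these data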;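 also: 0% = median of test compound wells and 100% = no enzyme DMSO wells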
Target sequence (Q9NZ20 whole entry, looked up): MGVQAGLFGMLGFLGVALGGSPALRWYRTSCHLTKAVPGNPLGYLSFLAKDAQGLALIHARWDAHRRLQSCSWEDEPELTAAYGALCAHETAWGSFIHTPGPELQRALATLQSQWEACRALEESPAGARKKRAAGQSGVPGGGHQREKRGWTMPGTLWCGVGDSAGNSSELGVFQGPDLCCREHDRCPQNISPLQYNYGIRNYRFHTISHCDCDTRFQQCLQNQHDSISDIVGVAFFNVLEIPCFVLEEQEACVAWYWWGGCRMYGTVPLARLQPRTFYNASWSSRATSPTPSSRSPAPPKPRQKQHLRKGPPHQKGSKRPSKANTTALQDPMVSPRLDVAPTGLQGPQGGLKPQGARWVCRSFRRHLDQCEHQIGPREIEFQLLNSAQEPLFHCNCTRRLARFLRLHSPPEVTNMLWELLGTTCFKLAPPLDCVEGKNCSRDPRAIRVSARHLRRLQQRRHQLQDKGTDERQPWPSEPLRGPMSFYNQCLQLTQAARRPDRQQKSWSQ
MsrA act = bovine MsrA enzyme activators, primary screen, biochemical, absorbance, HTS. actives 0.3% (n = 360,000). Methionine sulfoxide reductase A (Bos taurus). activation, % at 10.6 µM. purified bovine MsrA, absorbance read-out; in the data active = activation above about 7.5%;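 also: 0% = vehicle and 100% = reference activator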
ARFGAP1 inh = inhibitors of rat ARFGAP1 GAP activity, primary screen, biochemical, fluorescence polarization, GDP tracer. ADP-ribosylation factor GTPase-activating protein 1 (Rattus norvegicus), Q62848. Arfgap1-stimulated ARF1 GTP hydrolysis, GDP FP detection. inhibition, % at 16.5 µM. actives 0.26% (n = 360,000). AID 651572, 2012;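 active = inhibition above a per-plate limit, mean inhibition of low control wells plus 3 SD, cut at about 25% in these data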;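 also: 0% = DMSO wells with enzyme and 100% = wells lacking Arfgap1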
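Material: truncated rat Arfgap1 GAP domain; Incubation: compound-enzyme preincubation 20 min, reaction 120 min, detection 60 min, 25 °C; Read-out: percent inhibition of Arfgap1-stimulated GTP hydrolysis; Technique: FP, GDP Alexa 633 tracer displaced from anti-GDP antibody, 620/688 nm; Controls: No-Arfgap1 wells (100%) versus DMSO full-reaction wells (0%); Replication: single well per compound.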
MsrA inh = bovine MsrA enzyme inhibitors, primary screen, biochemical, absorbance, HTS; Methionine sulfoxide reductase A (Bos taurus); purified bovine MsrA, absorbance read-out; inhibition, % at 15.5 µM; actives 0.75% (n = 360,000); in the data active = inhibition above about 4.5%;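 also: 0% = vehicle wells with enzyme and 100% = reference inhibitor wells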
Rev-erbA mod = modulators of Rev-erb alpha DNA binding, primary screen, biochemical, FITC-DNA, fluorescence polarization, uHTS; Nuclear receptor subfamily 1 group D member 1 (Homo sapiens), P20393; Rev-erbα–FITC-DNA binding, 90 min; activity, % at 10 µM; actives 0.79% (n = 370,000); AID 1259318, 2017;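 active = activity above about 14%, limit read from the data; passing the limit was not always enough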;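 also: 0% = DMSO wells with 35 nM protein and 100% = DMSO wells with 750 nM protein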
MsrA act confirm = bovine MsrA activators, retest, confirmation, biochemical, absorbance, HTS | shares compounds with MsrA act | AID 602270, 2012 | purified bovine MsrA, absorbance read-out | activation, % at 10.6 µM | actives 12% (n = 1,000); in the data active = activation above about 4%;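 also: enzyme coupled to thioredoxin and thioredoxin reductase with NADPH; 0% = vehicle wells and 100% = reference activator wells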
* hit, by the source's call; x = no result given.

SMILES	ASAP1 inh	sPLA2-III inh	MsrA act	ARFGAP1 inh	MsrA inh	Rev-erbA mod	MsrA act confirm
Cc1ccc(OCC(=O)Nn2c(C)nc3ccccc3c2=O)c(C(C)C)c1	-12	-10	8.2*	6	0	3	-3
CC(=O)Nc1ccc(NC(=O)c2cccc(-c3cc4ccccc4oc3=O)c2)cc1	1	-1	-4	-8	2	0	x
CCOc1ccc(C(=O)c2nc3c(n2O)CCCC3)cc1	0	-15	-12	-3	5.0*	3	x
CCOC(=O)Cn1cc(CN2CCS(=O)(=O)N(Cc3ccc(C)cc3)C(C(=O)OC)C2)nn1 (centres undefined)	x	4	x	x	x	-6	x
COc1ccc(S(=O)(=O)NCc2ccc(C(=O)O)cc2)cc1	2	9	7.9*	-2	1	5	-2
COc1cc2cc(C(=O)NCCc3ccccc3)[nH]c2cc1OC	-2	2	-3	5	1	-4	x
COCCCn1c(=O)c2ccccc2n2c(=S)[nH]nc12	3	13	9.8*	6	-1	2	5.4*
Cc1ccc(S(=O)(=O)N2CCCC2C(c2ccccc2O)c2cn(C)c3ccccc23)cc1 (centres undefined)	x	0	x	x	x	1	x
CC(=O)Nc1cccc(-c2nc3ccccc3s2)c1	3	-5	-5	7	2	-1	x
Cc1ccc(NCc2nnc3n2CCCCC3)c(C)c1	0	-3	8.2*	-7	0	-2	-1
C=C[C@H]1CN2CC[C@@H]1C[C@@H]2[C@H](O)c1ccnc2ccc(OC)cc12	x	x	x	x	x	3	x
O=[N+]([O-])c1ccc(NCCNS(=O)(=O)c2ccccc2)c(C(F)(F)F)c1	10	-26	-3	2	5.1*	0	x
Cc1cccc(NC(=O)CSc2ncnc3sc(C)c(C)c23)n1	-15	-7	-2	6	0	-2	x
COc1ccc(-c2cc(-c3ccccc3)c(C#N)c(SCC(=O)O)n2)cc1	7	-6	-6	-2	-1	2	x
Clc1nc(-c2ccccn2)nc2scc(-c3ccccc3)c12	-17	21*	-2	7	3	21	x
CC(C(=O)NCCN1C(=O)S/C(=C\c2cccnc2)C1=O)N1C(=O)c2ccccc2C1=O (centres undefined)	8	6	-11	6	4.6*	1	x
COc1ccccc1N1CCN(C(=O)/C=C/c2c(Cl)nc3ccccn23)CC1	5	0	-14	15	4.6*	-5	x
CC1C(O)=C(c2nc3ccccc3[nH]2)C(=N)N1c1ccccc1 (centres undefined)	2	23*	-5	7	0	4	x
CCCCCCCCN1C(=O)[C@H](CC(=O)NCCCCc2ccccc2)C[C@@]2(C(=O)OCC)CCCC=C12	10	7	-8	18	1	5	x
O=C1CCCC(O)=C1C=Nc1ccc(O)cc1	-14	0	-4	8	4.6*	8	x
O=C1NC(Cc2ccccc2)c2nc3cc(F)c(F)cc3c(=O)n2-c2ncccc21 (centres undefined)	-1	2	9.7*	-16	1	-9	1
COC(=O)[C@]12CCCCC=C1N(Cc1ccc3c(c1)OCO3)C(=O)[C@H](CC(=O)N1CCN(C(=O)C3CC3)CC1)C2	6	0	x	-2	0	2	x
CC(=O)OCCn1c2nc(=O)[nH]c(=O)c-2nc2cc(C)c(C)cc21	-15	-407	13*	11	1	7	16*
CN(C)c1ccc(N=Nc2ccc3ncccc3c2)cc1	11	10	-1	-4	-1	20	x
Cc1ccc(C(=O)CC(C(=O)O)n2cnc([N+](=O)[O-])n2)cc1 (centres undefined)	-2	4	9.4*	-4	-1	1	-2
SMILES	ASAP1 inh	sPLA2-III inh	MsrA act	ARFGAP1 inh	MsrA inh	Rev-erbA mod	MsrA act confirm
CC(C)N(C(=O)CSc1ncnc2sc(-c3ccccc3)cc12)C(C)C	-6	-4	9.1*	-10	0	13	0
Cc1ccc(/C=N/N=C2/NC(=O)C(CC(=O)Nc3ccc(Cl)cc3)S2)o1 (centres undefined)	-1	-10	-2	-10	1	-3	x
CCOc1ccc2c(c1)C(C)=CC(C)(C)N2S(=O)(=O)c1ccc(NC(C)=O)cc1	8	-14	8.2*	6	0	2	-1
O=C(Nc1cccc(C(F)(F)F)c1)c1scc2c1OCCO2	-3	-4	-3	3	1	0	x
COc1ccccc1-[n+]1c(C)cc(/C=C2\Sc3ccccc3N2C)cc1C	2	5	8.2*	3	-1	16	-3
Clc1ccc(-c2cnc(Oc3ccccc3)nc2)cc1	3	2	-5	-3	0	5	x
O=[N+]([O-])c1ccc(/C=N/Nc2ccnc3cc(Cl)ccc23)o1	5	0	-5	3	4	3	x
COc1ccc(C(=O)COC(=O)c2cc3ccccc3oc2=O)c(OC)c1	7	5	-1	4	1	1	x
O=C1C(O)=CC(=C(c2ccccc2)c2ccccc2)c2ccccc21	3	-4	9.8*	-3	0	1	2
CCCCNCCS(=O)(=O)NCc1ccc(OC)cc1	7	-2	1	0	0	8	x
CC1Cc2cc(/C=C3/SC(=S)N(C)C3=O)ccc2O1 (centres undefined)	6	7	-1	12	1	3	x
CCCCCc1c(C)nc(Nc2ccc(F)cc2)[nH]c1=O	-12	-2	9.8*	18	-1	6	1
COCCN(C)C(=O)CC1C(=O)NCCN1CC(c1ccccc1)c1ccccc1 (centres undefined)	5	-2	11*	-13	0	0	-3
COc1ccccc1OCC(=O)N/N=C/C=C/c1ccc([N+](=O)[O-])o1	-3	-15	10*	-10	1	-1	2
CCc1ccc(S(=O)(=O)/N=C2\C=C(NS(=O)(=O)c3ccccc3)C(=O)c3ccccc32)cc1	11	1	-12	-2	1	1	x
C[C@@H]1COc2cc(Br)ccc2S(=O)(=O)N1Cc1cn(CCC2OCCO2)nn1	x	-3	x	x	x	7	x
Cc1cc(C)nc(N2CCN(C(=O)CSc3nc4ccccc4nc3N3CC(C)OC(C)C3)CC2)n1 (centres undefined)	x	-1	x	x	x	3	x

From PubChem
